Experimental data taken from ChEMBL document CHEMBL1821604, “Anticancer activity and cDNA microarray studies of a (RS)-1,2,3,5-tetrahydro-4,1-benzoxazepine-3-yl]-6-chloro-9H-purine, and an acyclic (RS)-O,N-acetalic 6-chloro-7H-purine” (Eur J Med Chem, 2011).

Tests used:
Assay type in all cases: functional
[1] = tested on: MCF7; assay: Down regulation of RAC2 gene expression in human MCF7 cells at IC50 after 48 hrs by cDNA microarray technique relative to control
[2] = tested on: HT-29; assay: Down regulation of TCP10 gene expression in human HT-29 cells at IC50 after 48 hrs by cDNA microarray technique relative to control
[3] = tested on: HT-29; assay: Down regulation of POU6F1 gene expression in human HT-29 cells at IC50 after 48 hrs by cDNA microarray technique relative to control
[4] = tested on: MCF7; assay: Upregulation of NPAT gene expression in human MCF7 cells at IC50 after 48 hrs by cDNA microarray technique relative to control
[5] = tested on: HT-29; assay: Down regulation of FADS6 gene expression in human HT-29 cells at IC50 after 48 hrs by cDNA microarray technique relative to control
In short: (§1)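 Cells (8 × 10⁶) were cultured in DMEM with 10% heat-inactivated FBS at 37 °C under 5% CO₂. They were exposed for 48 h to compound at its IC₅₀, with DMSO-treated parallel cultures as controls (final DMSO ≤0.1% v/v). Total RNA was isolated by trizol/chloroform phase separation, RNeasy column cleanup and on-column DNase, then quantified by OD260/OD280. Expression was profiled by cDNA microarray relative to control.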

[6] = tested on: MCF7; assay: Down regulation of HLA-DOB gene expression in human MCF7 cells at IC50 after 48 hrs by cDNA microarray technique relative to control; in short: as §1
[7] = tested on: MCF7; assay: Upregulation of SPACA3 gene expression in human MCF7 cells at IC50 after 48 hrs by cDNA microarray technique relative to control
[8] = tested on: MCF7; assay: Upregulation of NRTN gene expression in human MCF7 cells at IC50 after 48 hrs by cDNA microarray technique relative to control
[9] = tested on: MCF7; assay: Down regulation of ADAMTS3 gene expression in human MCF7 cells at IC50 after 48 hrs by cDNA microarray technique relative to control
In short: (§2)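 8 × 10⁶ cells exposed 48 h to compound at its IC50 concentration; total RNA isolated with trizol/chloroform and RNeasy columns including on-column DNase step; RNA quantified by OD 260/280; DMSO-treated cultures as control.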

[10] = tested on: MCF7; assay: Down regulation of TGM4 gene expression in human MCF7 cells at IC50 after 48 hrs by cDNA microarray technique relative to control
[11] = tested on: MCF7; assay: Upregulation of ADPN gene expression in human MCF7 cells at IC50 after 48 hrs by cDNA microarray technique relative to control
[12] = tested on: MCF7; assay: Upregulation of LCN12 gene expression in human MCF7 cells at IC50 after 48 hrs by cDNA microarray technique relative to control
[13] = tested on: HT-29; assay: Down regulation of MGC35130 gene expression in human HT-29 cells at IC50 after 48 hrs by cDNA microarray technique relative to control
[14] = tested on: MCF7; assay: Down regulation of ZNF189 gene expression in human MCF7 cells at IC50 after 48 hrs by cDNA microarray technique relative to control
[15] = tested on: MCF7; assay: Down regulation of GLIPR1 gene expression in human MCF7 cells at IC50 after 48 hrs by cDNA microarray technique relative to control; in short: as §1
[16] = tested on: MCF7; assay: Down regulation of IL1F9 gene expression in human MCF7 cells at IC50 after 48 hrs by cDNA microarray technique relative to control; in short: as §1
[17] = tested on: HT-29; assay: Down regulation of FLJ25476 gene expression in human HT-29 cells at IC50 after 48 hrs by cDNA microarray technique relative to control; in short: as §1
[18] = tested on: HT-29; assay: Down regulation of LOC144448 gene expression in human HT-29 cells at IC50 after 48 hrs by cDNA microarray technique relative to control
[19] = tested on: HT-29; assay: Down regulation of P53AIP1 gene expression in human HT-29 cells at IC50 after 48 hrs by cDNA microarray technique relative to control
[20] = tested on: HT-29; assay: Down regulation of RALGDS gene expression in human HT-29 cells at IC50 after 48 hrs by cDNA microarray technique relative to control
[21] = tested on: HT-29; assay: Down regulation of BAZ2A gene expression in human HT-29 cells at IC50 after 48 hrs by cDNA microarray technique relative to control; in short: as §2
[22] = tested on: MCF7; assay: Upregulation of MRPL49 gene expression in human MCF7 cells at IC50 after 48 hrs by cDNA microarray technique relative to control
[23] = tested on: MCF7; assay: Down regulation of C9orf125 gene expression in human MCF7 cells at IC50 after 48 hrs by cDNA microarray technique relative to control; in short: as §2
[24] = tested on: HT-29; assay: Down regulation of PRKAG1 gene expression in human HT-29 cells at IC50 after 48 hrs by cDNA microarray technique relative to control
[25] = tested on: HT-29; assay: Down regulation of HUS1B gene expression in human HT-29 cells at IC50 after 48 hrs by cDNA microarray technique relative to control; in short: as §1
[26] = tested on: HT-29; assay: Down regulation of SOCS4 gene expression in human HT-29 cells at IC50 after 48 hrs by cDNA microarray technique relative to control
[27] = tested on: MCF7; assay: Down regulation of TAS2R40 gene expression in human MCF7 cells at IC50 after 48 hrs by cDNA microarray technique relative to control
[28] = tested on: HT-29; assay: Down regulation of ORM1 gene expression in human HT-29 cells at IC50 after 48 hrs by cDNA microarray technique relative to control
[29] = tested on: MCF7; assay: Upregulation of ST3GAL1 gene expression in human MCF7 cells at IC50 after 48 hrs by cDNA microarray technique relative to control
[30] = tested on: MCF7; assay: Down regulation of SPINK2 gene expression in human MCF7 cells at IC50 after 48 hrs by cDNA microarray technique relative to control
[31] = tested on: HT-29; assay: Down regulation of EML2 gene expression in human HT-29 cells at IC50 after 48 hrs by cDNA microarray technique relative to control; in short: as §1
[32] = tested on: HT-29; assay: Upregulation of TUBB4 gene expression in human HT-29 cells at IC50 after 48 hrs by cDNA microarray technique relative to control
[33] = tested on: MCF7; assay: Upregulation of LRRC48 gene expression in human MCF7 cells at IC50 after 48 hrs by cDNA microarray technique relative to control
[34] = tested on: HT-29; assay: Down regulation of MGC33637 gene expression in human HT-29 cells at IC50 after 48 hrs by cDNA microarray technique relative to control
[35] = tested on: HT-29; assay: Down regulation of CARHSP1 gene expression in human HT-29 cells at IC50 after 48 hrs by cDNA microarray technique relative to control; in short: as §2
[36] = tested on: HT-29; assay: Down regulation of BENE gene expression in human HT-29 cells at IC50 after 48 hrs by cDNA microarray technique relative to control; in short: as §2
[37] = tested on: HT-29; assay: Down regulation of LMNB1 gene expression in human HT-29 cells at IC50 after 48 hrs by cDNA microarray technique relative to control; in short: as §1
[38] = tested on: HT-29; assay: Down regulation of FLOT1 gene expression in human HT-29 cells at IC50 after 48 hrs by cDNA microarray technique relative to control; in short: as §1

COC(CN(c1ccccc1CO)S(=O)(=O)c1ccccc1[N+](=O)[O-])n1cnc2ncnc(Cl)c21 (racemic)
fold change (FC) [1]: -2.29 | fold change (FC) [2]: -2.75 | fold change (FC) [3]: -3.13 | fold change (FC) [4]: 2.68 | fold change (FC) [5]: -2.34 | fold change (FC) [6]: -2.26 | fold change (FC) [7]: 2.21 | fold change (FC) [8]: 4.22 | fold change (FC) [9]: -2.06 | fold change (FC) [10]: -2.58 | fold change (FC) [11]: 2.37 | fold change (FC) [12]: 2.24 | fold change (FC) [13]: -2.05 | fold change (FC) [14]: -2.17 | fold change (FC) [15]: -2.12 | fold change (FC) [16]: -2.17 | fold change (FC) [17]: -2.11 | fold change (FC) [18]: -2.45 | fold change (FC) [19]: -2.06

O=C(OCC1c2ccccc2-c2ccccc21)N1CC(n2cnc3c(Cl)ncnc32)OCc2ccccc21 (racemic)
fold change (FC) [20]: -2.01 | fold change (FC) [21]: -2.65 | fold change (FC) [22]: 3.12 | fold change (FC) [23]: -3.38 | fold change (FC) [24]: -3.98 | fold change (FC) [25]: -2.3 | fold change (FC) [26]: -2 | fold change (FC) [27]: -2.85 | fold change (FC) [28]: -2.19 | fold change (FC) [29]: 6.38 | fold change (FC) [30]: -3.01 | fold change (FC) [31]: -2.82 | fold change (FC) [32]: 3.23 | fold change (FC) [33]: 2.18 | fold change (FC) [34]: -2.25 | fold change (FC) [35]: -2.12 | fold change (FC) [36]: -2.14 | fold change (FC) [37]: -3 | fold change (FC) [38]: -2.19
